The conditions of data set [1]: cited from earlier work.
Data set [2] is classed as in vivo, healthy Japanese men. To be noted: for Accumulation ratio (day 15/day 1) AUC0–168h / Accumulation ratio (day 15/day 1) Cmax / Accumulation ratio (day 15/day 1) Ctrough: geometric mean ratio (90% CI). In a few lines: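 Blood went into dipotassium-EDTA tubes, was spun 10 min at 1000–1300 g, and plasma was frozen at −20°C. Assay was online-extraction turbulent-flow LC, LLOQ 1.0 ng/mL. Accumulation was the day 15/day 1 geometric mean ratio, computed on the log scale with CIs. For the food comparison, 10 mg single doses were given after a ≥10-h fast or after a 411-kcal Japanese breakfast finished 10 min predose.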

Another data set can be described thus: Urine pharmacokinetics. It is filed as in vivo, healthy Japanese men. To be noted: male, human, 50 mg. In a few lines:
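After the 50 mg once-weekly dose on day 15, urine was collected predose (day 1) and at intervals up to 168 h. Tween 20 was added to 0.2% final and samples were stored at −20°C. The assay was LC online extraction, LLOQ 40 ng/mL. Amount excreted was the sum of concentration × volume per interval, fraction excreted was amount/dose, and renal clearance was amount/AUC0–168h.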

The target in data set [3] is T1, plasma DPP‐4 activity (Homo sapiens, UniProt P27487). The experiment in a line: Percent inhibition of plasma DPP-4 activity from baseline. It is filed as in vivo, healthy Japanese men. To be noted: for DPP-4 percent inhibition from baseline, LS mean (95% CI) / DPP-4 percent inhibition, difference from placebo, difference in LS means (90% CI): 168 h post-dose. In a few lines:
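Healthy men received 1–50 mg orally once weekly for 3 weeks. Blood was drawn predose and at set times on days 1 and 15; 4-h and 24-h samples preceded meals. EDTA plasma was incubated with glycyl-prolyl-paranitroanilide, and the absorbance rise at 390 nm was read from 4 to 14 min (LOQ 0.6 mOD/min). Inhibition was taken versus pretreatment and analysed by a log-scale mixed model (treatment, day, interaction; participant random).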

The target of data set [4] is T1, plasma DPP‐4 activity. It is filed as in vivo, healthy Japanese men. To be noted: pharmacokinetic/pharmacodynamic Emax model. The essentials:
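For each participant, percent inhibition of plasma DPP-4 activity (chromogenic glycyl-prolyl-paranitroanilide substrate, 390 nm) was paired with plasma drug concentration after single oral doses. A population three-parameter Emax model (Emax, EC50, Hill slope) was fitted, and the 80% effective concentration was derived from it.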

The nature of data set [5]: Safety and tolerability assessments. It is filed as in vivo, healthy Japanese men. The essentials:
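Part 1 used single doses of 5–100 mg and part 2 used 1–50 mg once weekly for 3 weeks, each with placebo. Adverse events were recorded throughout and rated for intensity, duration, severity, outcome and drug relationship. Vital signs, physical and neurological exams, 12-lead ECGs, laboratory tests and glucometer readings were taken predose, post-dose and post-study. Events were tabulated by dose, with change-from-baseline summaries.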

For data set [6] the following is noted: concentration range for 50 mg q.w. dosing; ref unpubl. data; cited from earlier work.
For data set [7] the following is noted: no reference given; cited from earlier work.
The subject of another data set is OAT1. As to conditions: no reference given; cited from earlier work.
In a further data set the test system is OAT3. To be noted: no reference given; cited from earlier work.
A further data set has as its system OCT2. As to conditions: no reference given; cited from earlier work.
For data set [8], the system named is active glucagon‐like peptide‐1. As to conditions: healthy males; earlier study; cited from earlier work.
Where [9] appears, read: multiple dose 1 mg q.w., day 15.
[10] abbreviates: multiple dose 10 mg q.w., day 15.
Where [11] appears, read: multiple dose 25 mg q.w., day 15.
Setting [12] is: multiple dose 50 mg q.w., day 15.
The mark [13] stands for this setting: single 5–100 mg and multiple 1–50 mg q.w. doses.
Setting [14] is: single 5–100 mg and multiple 1–50 mg q.w. doses, listed as Omarigliptin.

“Also recorded” adds a separate entry of the source. Like-named read-outs stand apart in the source and are kept apart here.

T1 sequence (P27487 39-766): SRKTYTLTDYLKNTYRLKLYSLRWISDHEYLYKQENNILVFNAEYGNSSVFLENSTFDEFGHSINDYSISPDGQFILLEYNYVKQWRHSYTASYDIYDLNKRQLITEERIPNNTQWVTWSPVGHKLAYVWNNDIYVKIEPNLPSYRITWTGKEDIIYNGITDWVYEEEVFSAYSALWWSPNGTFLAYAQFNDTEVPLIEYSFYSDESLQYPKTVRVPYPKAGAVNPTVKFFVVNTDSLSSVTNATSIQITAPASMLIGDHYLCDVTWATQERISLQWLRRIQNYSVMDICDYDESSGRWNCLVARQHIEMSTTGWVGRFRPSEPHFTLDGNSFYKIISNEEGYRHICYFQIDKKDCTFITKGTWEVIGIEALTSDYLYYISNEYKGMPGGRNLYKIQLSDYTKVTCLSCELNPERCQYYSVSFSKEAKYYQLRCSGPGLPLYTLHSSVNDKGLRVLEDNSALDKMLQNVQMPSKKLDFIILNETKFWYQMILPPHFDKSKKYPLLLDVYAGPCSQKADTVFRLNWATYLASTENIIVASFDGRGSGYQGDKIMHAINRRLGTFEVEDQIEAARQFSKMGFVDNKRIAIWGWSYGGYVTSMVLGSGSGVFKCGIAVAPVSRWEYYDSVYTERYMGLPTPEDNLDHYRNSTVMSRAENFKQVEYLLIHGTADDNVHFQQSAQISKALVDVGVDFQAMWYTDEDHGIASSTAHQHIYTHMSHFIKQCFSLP

In the case of `Cn1c(=O)cc(N2CCC[C@@H](N)C2)n(Cc2cc(F)ccc2C#N)c1=O` [trelagliptin], the “renal clearance compared with typical glomerular filtration rates” value in [1] is reported as “higher renal clearance than typical glomerular filtration rates”.

Take `N[C@@H](CC(=O)N1CCn2c(nnc2C(F)(F)F)C1)Cc1cc(F)c(F)cc1F` [sitagliptin]: in [1], the “renal clearance compared with typical glomerular filtration rates” value is given as “higher renal clearance than typical glomerular filtration rates”.

For `CS(=O)(=O)n1cc2c(n1)CN([C@H]1CO[C@H](c3cc(F)ccc3F)[C@@H](N)C1)C2` [omarigliptin], in data set [2] (1 mg q.w. for 3 weeks), the “Accumulation ratio (day 15/day 1) AUC0–168h” value is on record as 1.35 (1.27–1.44), the “Accumulation ratio (day 15/day 1) Cmax” value was 1.36 (1.13–1.63) and the “Accumulation ratio (day 15/day 1) Ctrough” value is given as 1.24 (1.06–1.44). For the same compound, in data set [2] (10 mg q.w. for 3 weeks), the “Accumulation ratio (day 15/day 1) AUC0–168h” value is recorded as 1.09 (1.04–1.15), the “Accumulation ratio (day 15/day 1) Cmax” value is recorded as 1.18 (1.00–1.38) and the “Accumulation ratio (day 15/day 1) Ctrough” value is reported as 0.97 (0.86–1.10). Moreover, the “effect of food on pharmacokinetics” value in data set [2] (10 mg single dose with Japanese standard breakfast) is listed as “did not meaningfully alter the pharmacokinetics”. In addition, in data set [2] (25 mg q.w. for 3 weeks), the “Accumulation ratio (day 15/day 1) AUC0–168h” value was 1.05 (1.00–1.11), the “Accumulation ratio (day 15/day 1) Cmax” value is listed as 0.87 (0.75–1.02) and the “Accumulation ratio (day 15/day 1) Ctrough” value is recorded as 1.11 (0.98–1.26). Further, in data set [2] (50 mg q.w. for 3 weeks), the “Accumulation ratio (day 15/day 1) AUC0–168h” value is 1.03 (0.97–1.09), the “Accumulation ratio (day 15/day 1) Cmax” value is 1.21 (1.02–1.43) and the “Accumulation ratio (day 15/day 1) Ctrough” value was 1.03 (0.90–1.18). Besides, in data set [2] (1–50 mg q.w. for 3 weeks), the “accumulation ratio (day 15/day 1) AUC0–168h, range” value is 1.03–1.35; the “accumulation ratio (day 15/day 1) Cmax, range” value was 0.87–1.36; the “accumulation ratio (day 15/day 1) trough plasma concentration, range” value is reported as 0.97–1.24. Besides, the half-life in [2] (male, human, plasma, po, 10 mg, t½, single dose 10 mg, fed, geometric mean (%CV)) is 89.5 h. In data set [2] (multiple dose 1–50 mg q.w.), the “dose proportionality of AUC0–168h and trough plasma concentration” value is listed as “less than dose‐proportional”; the “dose proportionality of Cmax” value is reported as “dose‐proportional”. Further, in data set [2] (multiple q.w. dosing, all doses tested), the “time at which steady state was reached” value is listed as “after the first dose”. In addition, in data set [2] (single dose 10 mg, GMR, 90% CI), the “AUC0–168h geometric mean ratio (fed/fasted)” value is reported as 0.97 (0.90–1.03), the “AUC0–∞ geometric mean ratio (fed/fasted)” value was 1.03 (0.96–1.11), the “C168h geometric mean ratio (fed/fasted)” value is reported as 1.13 (0.93–1.37) and the “Cmax geometric mean ratio (fed/fasted)” value is on record as 0.75 (0.65–0.86). Also, in [2] (single dose 5–100 mg), the “dose proportionality of AUC0–∞, AUC0–168h and Cmax” value was “approximately dose‐proportional”; the “dose proportionality of C168h” value was “less than dose‐proportional”. The same compound yielded a CL renal in “Urine pharmacokinetics” (urine and plasma, oral) of 50 to 68 mL/min. This compound showed a CL renal in “Urine pharmacokinetics” (urine, po) of 38.3 mL/min. The “percent inhibition of DPP‐4 activity from baseline at 168 h, range” value on plasma DPP‐4 activity [3] (1–50 mg q.w., after 3 weeks dosing) is 51.3–90.2%. Further, on plasma DPP‐4 activity [3] (setting [9]), the “DPP-4 percent inhibition from baseline, LS mean (95% CI)” value (shortened to “DPP-4 percent inhibition … (95% CI)”) is recorded as 51.33 (29.67–66.32) % and the “DPP-4 percent inhibition, difference from placebo, difference in LS means (90% CI)” value (“DPP-4 percent inhibition, difference … (90% CI)” for short) is reported as 42.48 (31.06–54.19) %. At plasma DPP‐4 activity [3] (setting [10]), the “DPP-4 percent inhibition … (95% CI)” value is listed as 83.26 (77.03–87.80) % and the “DPP-4 percent inhibition, difference … (90% CI)” value is recorded as 74.41 (65.73–83.59) %. On plasma DPP‐4 activity [3] (setting [11]), the “DPP-4 percent inhibition … (95% CI)” value is 87.52 (83.55–90.53) % and the “DPP-4 percent inhibition, difference … (90% CI)” value is given as 78.67 (70.36–87.51) %. Moreover, on plasma DPP‐4 activity [3] (setting [12]), the “DPP-4 percent inhibition … (95% CI)” value is recorded as 90.23 (86.59–92.88) % and the “DPP-4 percent inhibition, difference … (90% CI)” value was 81.37 (73.30–90.00) %. In addition, on plasma DPP‐4 activity [3] (single dose 5 mg), the “DPP-4 percent inhibition … (95% CI)” value is listed as 79.20 (76.17–81.85) % and the “DPP-4 percent inhibition, difference … (90% CI)” value is reported as 87.89 (80.96–95.09) %. Moreover, at plasma DPP‐4 activity [3] (single dose 10 mg (fasted)), the “DPP-4 percent inhibition … (95% CI)” value is on record as 77.39 (74.14–80.24) % and the “DPP-4 percent inhibition, difference … (90% CI)” value is reported as 86.09 (79.05–93.38) %. In addition, on plasma DPP‐4 activity [3] (single dose 10 mg (fed)), the “DPP-4 percent inhibition … (95% CI)” value is 73.90 (70.14–77.18) % and the “DPP-4 percent inhibition, difference … (90% CI)” value is 82.59 (75.36–90.06) %. For the same compound, at plasma DPP‐4 activity [3] (single dose 25 mg), the “DPP-4 percent inhibition … (95% CI)” value is listed as 85.97 (83.66–87.95) % and the “DPP-4 percent inhibition, difference … (90% CI)” value is listed as 94.66 (88.11–101.49) %. Moreover, on plasma DPP‐4 activity [3] (single dose 50 mg), the “DPP-4 percent inhibition … (95% CI)” value is 86.76 (84.59–88.63) % and the “DPP-4 percent inhibition, difference … (90% CI)” value is 95.45 (88.95–102.25) %. In addition, on plasma DPP‐4 activity [3] (single dose 100 mg), the “DPP-4 percent inhibition … (95% CI)” value is 94.01 (93.03–94.85) % and the “DPP-4 percent inhibition, difference … (90% CI)” value is on record as 102.70 (96.60–109.11) %. The “inhibition from baseline of DPP‐4 activity maintained for 168 h” value against plasma DPP‐4 activity [3] (single and multiple q.w. administration at a dose of 25 mg or higher) was “Greater than 80%”. On plasma DPP‐4 activity [4], the Emax value worked out at 96.5 % inhibition and the “estimated 80% effective concentration” value is reported as 11.4 nmol. Moreover, the “drug‐related clinical adverse events after omarigliptin” value in [5] (part 1, single dosing) is reported as “five”. The “drug‐related adverse events” value in data set [5] (part 2, multiple dosing) was “Eight”. Besides, the “total clinical adverse events” value in data set [5] (part 2, multiple dosing, nine participants) turned out to be 13. In data set [5] (setting [13]), the “adverse events of hypoglycemia” value is on record as “no adverse events of hypoglycemia”; the “serious clinical or laboratory adverse events” value is recorded as “no serious clinical or laboratory adverse events; also recorded: No deaths, serious adverse events or laboratory adverse events were reported”; the tolerability entry is “well tolerated”. Further, in data set [5] (setting [14]), the “adverse events of hypoglycemia” value is “no hypoglycemia being reported” and the tolerability result is on record as “generally well tolerated”. For the same compound, in [5] (whole study), the “changes from baseline in laboratory, vital signs, glucose monitoring or ECG parameters” value is given as “no clinically significant, consistent treatment‐related or dose‐related changes from baseline” and the “discontinuation because of an adverse event” value is given as “no participants were discontinued”. The “intensity of adverse events” value in data set [5] (whole study, all resolved by the end of the study) is given as “mild or moderate intensity”. Moreover, the “free fraction of omarigliptin in humans” value in [6] is 56–76%. For the same compound, in data set [7], the permeability entry is reported as “high permeability”. Moreover, the “substrate of drug transporter OAT1” value in the data set on OAT1 is recorded as “not a substrate”. In addition, in the data set on OAT3, the “substrate of drug transporter OAT3” value is recorded as “not a substrate”. The “substrate of drug transporter OCT2” value with OCT2 was “not a substrate”. The “enhancement of post‐meal active glucagon‐like peptide‐1” value in data set [8] is “approximately twofold”.

On to `Cn1c(=O)cc(N2CCC[C@@H](N)C2)n(Cc2ccccc2C#N)c1=O` [alogliptin], for which the “renal clearance compared with typical glomerular filtration rates” value in data set [1] is “higher renal clearance than typical glomerular filtration rates”.

What is called half-life is the time needed for the level to fall by half in the phase considered. Higher therefore signals slow decline.

(Values after paper PMC5217871 (Journal of Diabetes Investigation, 2016).)
